Our source for the Activity, inhibition and survival values is ChEMBL document CHEMBL1149777, “Synthesis and anti-platelet activity of novel arylsulfonate--acylhydrazone derivatives, designed as antithrombotic candidates” (2008).

Molecules are shown by their SMILES.

A word on the inhibition: it is the percentage by which the read-out fell short of the control.

The test system of test [1] is Plasma. The experiment in a line: Antiplatelet activity against citreated rabbit platelet-rich plasma assessed as ADP-induced platelet aggregation at 150 uM by turbidimetric method. Format: functional, Oryctolagus cuniculus. In short, it runs like this: (§1)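 PRP stirred at 900 rpm, 37 °C, 1 min; compound 150 µM or DMSO vehicle (0.5% v/v) added 1 min before agonist: ADP 5 µM, collagen 5 µg/mL, thrombin 2 nM or arachidonic acid 100 µM. Aggregation read turbidimetrically (Born method).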

The test system of test [2] is Plasma. The experiment in a line: Antiplatelet activity against citreated rabbit platelet-rich plasma assessed as inhibition of thrombin-induced platelet aggregation at 150 uM by turbidimetric method. The class given is functional. As to conditions: Oryctolagus cuniculus. In outline:
as §1

Test [3] has as its system Plasma. Briefly: Antiplatelet activity against citreated rabbit platelet-rich plasma assessed as collagen-induced platelet aggregation at 150 uM by turbidimetric method. The class given is functional, Oryctolagus cuniculus. In outline: as §1
For another test, the system named is Mus musculus. The experiment in a line: Antithrombotic activity against thrombin-induced pulmonary thromboembolism in mouse model assessed as survival at 100 umol/kg, po after 15 mins. The class given is functional. As to conditions: 0.25 h.
The subject of test [4] is Plasma. The experiment in a line: Antiplatelet activity against citreated rabbit platelet-rich plasma assessed as inhibition of ADP-induced platelet aggregation at 150 uM by turbidimetric method. Format: functional. As to conditions: Oryctolagus cuniculus. In short, it runs like this:
as §1

In test [5] the test system is Plasma. The experiment in a line: Antiplatelet activity against citreated rabbit platelet-rich plasma assessed as inhibition of collagen-induced platelet aggregation at 150 uM by turbidimetric method. The class given is functional. As to conditions: Oryctolagus cuniculus. In short, it runs like this: as §1
The subject of test [6] is Plasma. Briefly: Antiplatelet activity against citreated rabbit platelet-rich plasma assessed as inhibition of arachidonic acid-induced platelet aggregation at 150 uM by turbidimetric method. The class given is functional. The settings on record: Oryctolagus cuniculus. In short, it runs like this:
as §1

Test [7] concerns Plasma. The experiment in a line: Antiplatelet activity against citreated rabbit platelet-rich plasma assessed as thrombin-induced platelet aggregation at 150 uM by turbidimetric method. Format: functional, Oryctolagus cuniculus. In short, it runs like this: as §1

Consider `Cc1cc2c(cc1S(=O)(=O)Oc1cccc(C(=O)N/N=C\c3ccncc3)c1)OCO2`, for which the Activity is recorded as 100% in the test with Plasma [1], 59% in the test on Plasma [3] and 16.4% with Plasma [7]. In addition, the inhibition at 150 µM with Plasma [2] amounted to 72.5%; in the test on Plasma [4], 0%; in the test with Plasma [5], 25%; in the test with Plasma [6], 82%. Besides, the survival at 100 µmol/kg in the test with Mus musculus was 33.3%.

In the case of `Cc1cc2c(cc1S(=O)(=O)Oc1ccccc1C(=O)N/N=C\c1ccc(C(=O)O)cc1)OCO2`, the figures for the Activity in the test on Plasma [1], in the test on Plasma [3] and with Plasma [7] were 100%, 100% and 11.9%, respectively. Moreover, the inhibition at 150 µM with Plasma [2] was 80%; with Plasma [4] it was 0%; in the test with Plasma [5] it was 0%; in the test on Plasma [6], 0%. In the test with Mus musculus, the survival at 100 µmol/kg was 80%.

For `Cc1cc2c(cc1S(=O)(=O)Oc1cccc(C(=O)N/N=C\c3ccccc3)c1)OCO2`, the Activity is given as 100% in the test with Plasma [1], 45.6% in the test with Plasma [3] and 100% in the test on Plasma [7]. Moreover, the inhibition at 150 µM in the test with Plasma [2] stood at 0%; with Plasma [4], 0%; in the test on Plasma [5], 42%; in the test on Plasma [6] it was 97%.

For `Cc1cc2c(cc1S(=O)(=O)Oc1cccc(C(=O)N/N=C\c3ccc([N+](=O)[O-])cc3)c1)OCO2`, the Activity with Plasma [1] is 100%; in the test with Plasma [3], 69.6%; in the test on Plasma [7] it was 57.7%. Also, the inhibition at 150 µM in the test with Plasma [2] amounted to 3%; with Plasma [4], 0%; in the test on Plasma [5], 11.5%; in the test on Plasma [6], 81.5%.

Consider `Cc1cc2c(cc1S(=O)(=O)Oc1cccc(C(=O)N/N=C\c3ccc(N)cc3)c1)OCO2`, for which the figures for the Activity in the test with Plasma [1], in the test with Plasma [3] and with Plasma [7] were 100%, 49.2% and 58.2%, respectively. Also, the inhibition at 150 µM in the test on Plasma [2] is 2.2%; with Plasma [4] it was 0%; with Plasma [5], 37.5%; in the test on Plasma [6], 80%.

Take `Cc1cc2c(cc1S(=O)(=O)Oc1cccc(/C=N/NC(=O)c3ccncc3)c1)OCO2`: the Activity with Plasma [1] is given as 63.3%; in the test with Plasma [3], 0%; with Plasma [7] it was 58.7%. Also, the inhibition at 150 µM came out at 1.3% in the test on Plasma [2], 22% in the test with Plasma [4], 100% in the test on Plasma [5] and 94.8% in the test on Plasma [6].

With `CC(=O)Oc1ccccc1C(=O)O` [ASPIRIN], the values for the Activity in the test with Plasma [1], with Plasma [3] and in the test with Plasma [7] were 74.8%, 17.5% and 10.3%, respectively. Also, the inhibition at 150 µM was found to be 82.7% in the test on Plasma [2], 7.9% in the test on Plasma [4], 77.7% with Plasma [5] and 71.6% in the test with Plasma [6].

As to `Cc1cc2c(cc1S(=O)(=O)Oc1cccc(C(=O)N/N=C\c3ccc(C#N)cc3)c1)OCO2`, the figures for the Activity with Plasma [1], in the test on Plasma [3] and in the test with Plasma [7] were 54.9%, 0% and 58.3%, respectively. For the same molecule, the inhibition at 150 µM stood at 2% with Plasma [2], 32% in the test with Plasma [4], 100% with Plasma [5] and 100% with Plasma [6].

Take `Cc1cc2c(cc1S(=O)(=O)Oc1ccc(C(=O)N/N=C\c3ccc(C(=O)O)cc3)cc1)OCO2`: the figures for the Activity in the test with Plasma [1], with Plasma [3] and with Plasma [7] were 100%, 59% and 0%, respectively. Moreover, the inhibition at 150 µM amounted to 100% with Plasma [2], 0% in the test on Plasma [4], 25% in the test with Plasma [5] and 90.8% with Plasma [6]. In addition, the survival at 100 µmol/kg in the test on Mus musculus is 80%.

On to `Cc1cc2c(cc1S(=O)(=O)Oc1cccc(C(=O)N/N=C\c3ccc(C(=O)O)cc3)c1)OCO2`, for which the Activity was determined as 100% in the test with Plasma [1], 100% in the test on Plasma [3] and 2.9% with Plasma [7]. Further, the inhibition at 150 µM in the test with Plasma [2] was 95%; in the test with Plasma [4], 0%; with Plasma [5], 0%; with Plasma [6], 0%. For the same molecule, the survival at 100 µmol/kg in the test on Mus musculus was found to be 53.3%.

As for `Cc1cc2c(cc1S(=O)(=O)Oc1cccc(C(=O)N/N=C\c3ccc(/C(N)=N\O)cc3)c1)OCO2`, the Activity in the test on Plasma [1] stood at 58.7%; with Plasma [3], 0%; in the test on Plasma [7] it was 11.3%. The inhibition at 150 µM in the test on Plasma [2] worked out at 81%; with Plasma [4] it was 36%; in the test with Plasma [5], 100%; with Plasma [6], 100%.
